Bioassay records from PubChem.
M5 PAM: CHRM5 positive allosteric modulation; activation, % at 3 µM; 360,000 tested, 0.3% active; AID 624038; CHO-K1 hM5, Fluo-8 calcium, ACh EC20 PAM; 0% = ACh EC20, 100% = ACh EC100; P08912;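 active = activation above the run cutoff, the mean activation of all test compounds plus 3 SD, cut at about 18% in these data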
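Assay system: CHO-K1 hM5 cells / Incubation: Fluo-8 loading 80 min at 37 °C plus 30 min room temperature / Technique: Fluo-8 calcium dye fluorescence, kinetic read / Repeats: single replicate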
CHRM4 PAM: potentiates acetylcholine response at human M4 receptor; AID 624126; CHO-K1 hM4/Gqi5, Fluo-8 calcium fluorescence, ACh EC20; 0% = ACh EC20, 100% = maximal ACh; P08173; activation, % at 3 µM; 360,000 tested, 0.4% active;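 active = activation above its plate's cutoff, the mean activation of sample wells plus 3 SD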
Target sequence (P08173 whole entry, looked up): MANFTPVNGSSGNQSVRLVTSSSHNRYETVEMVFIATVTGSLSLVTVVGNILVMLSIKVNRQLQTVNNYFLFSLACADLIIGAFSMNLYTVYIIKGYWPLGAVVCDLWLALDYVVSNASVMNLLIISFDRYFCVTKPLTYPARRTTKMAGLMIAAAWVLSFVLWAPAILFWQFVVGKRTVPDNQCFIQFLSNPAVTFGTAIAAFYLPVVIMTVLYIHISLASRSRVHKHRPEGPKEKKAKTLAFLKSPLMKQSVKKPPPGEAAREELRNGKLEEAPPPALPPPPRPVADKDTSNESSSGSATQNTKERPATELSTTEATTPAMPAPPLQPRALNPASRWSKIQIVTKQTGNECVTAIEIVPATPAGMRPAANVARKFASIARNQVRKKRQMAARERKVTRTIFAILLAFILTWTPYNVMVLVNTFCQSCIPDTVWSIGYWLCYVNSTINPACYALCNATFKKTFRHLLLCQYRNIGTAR
CHRM5 antagonist: antagonists of human muscarinic M5 receptor (CHRM5) | P08912 | CHO-hM5 cells, Fluo-8 calcium fluorescence, ACh EC80 | inhibition, % at 3 µM | 360,000 tested, 0.59% active;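 active = inhibition above a per-plate cutoff, the mean of that plate's test compounds plus 3 SD, cut at about 27% in these data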;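 also: 0% = acetylcholine EC80 with DMSO and 100% = DMSO without agonist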
M4 ag: agonists of human muscarinic M4 receptor (CHRM4). CHO-K1 hM4/Gqi5, Fluo-8 calcium fluorescence; vehicle 0%, full acetylcholine response 100%. activation, % at 3 µM. 360,000 tested, 0.14% active. AID 624127;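 active = activation above the run mean over all test wells plus 3 SD, cut at about 32% in these data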;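 also: peak over basal fluorescence ratio per well then scaled between controls; 0% = DMSO wells and 100% = acetylcholine at EC100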
M4 antag: blocks acetylcholine activation of human M4 receptor. P08173. CHO-hM4 cells, ACh EC80, Fluo-8 calcium fluorescence. inhibition, % at 3 µM. 360,000 tested, 0.73% active;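 active = inhibition above its plate's cutoff, the mean inhibition of sample wells plus 3 SD, cut at about 27% in these data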;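 also: 0% = acetylcholine EC80 with DMSO and 100% = DMSO without agonist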
CHRM5 agonist: CHRM5 agonism in calcium assay; activation, % at 3 µM; 360,000 tested, 0.19% active; AID 624037; CHO-K1 hM5 cells, Fluo-8 calcium fluorescence; 0% DMSO wells, 100% maximal acetylcholine response;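 active = activation above the run's mean over test compounds plus 3 SD, cut at about 23% in these data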;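 also: signal is peak over basal fluorescence ratio across the kinetic read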
Active calls of the source: *. Compounds with a hit are over-represented: about 1.9% of the library has one in this group of screens.

SMILES	M5 PAM	CHRM4 PAM	CHRM5 antagonist	M4 ag	M4 antag	CHRM5 agonist
O=C1CCCN1CCCNCC(O)c1ccccc1 (stereo unspecified)	2	5	12	1	-6	-2
O=C(Cn1nc([N+](=O)[O-])nc1Br)NC(c1ccccc1)c1ccccc1	-4	-7	8	2	30*	-1
CC(=O)Nc1ccc(-n2nnnc2SCC(=O)Nc2cccc(NC(=O)c3ccco3)c2)cc1	3	4	-6	2	26*	-1
O=C(Cn1cc(S(=O)(=O)Cc2ccccc2F)c2ccccc21)N1CCOCC1	3	6	-18	8	-8	-2
CCCCNC(=O)c1oc2ccc(S(=O)(=O)N3CCCC3)cc2c1C	-1	-5	-8	4	0	2
CCCCc1nc(Cl)c(CO)n1Cc1ccc(-c2ccccc2-c2nnn[nH]2)cc1	-14	2	2	0	-6	33*
COc1cccc2cc(-c3ccccc3)oc12	-7	4	16	-1	-8	-4
NC(=O)CC(NC(=O)Cc1cccc2ccccc12)c1ccc(NCC2CC2)c([N+](=O)[O-])c1 (stereo unspecified)	2	2	13	21	-3	-1
COc1ccccc1NCC(=O)NC(=O)NC1CCCCC1	9	7	6	2	-17	0
CC(=O)N1CCOc2ccc(S(=O)(=O)N(C)c3ccc(C)cc3)cc21	-8	2	6	6	29*	-4
COc1cc2c(cc1OC)C(c1ccccc1[N+](=O)[O-])N(C(C)=O)CC2 (stereo unspecified)	1	-6	6	0	15	2
Cc1ccc(OCC(=O)N(Cc2ccco2)C2CCS(=O)(=O)C2)cc1C (stereo unspecified)	1	7	-2	2	-7	3
CN1CCN(C(=O)/C(=C/c2ccccc2)c2ccccc2)CC1	-18	-33	28*	1	53*	-12
O=C1/C(=C/c2ccc(F)c(F)c2)CSc2sccc21	0	37*	-5	-1	-4	-7
c1ccc(CCn2nnc3ccccc32)cc1	-2	-13	-1	0	10	-1
S=c1nc[nH]c2c1ncn2C1CCCO1 (stereo unspecified)	19*	-5	-17	0	-11	-1
CC(C)(C)CN1CCC(Oc2cccc(C(=O)NCCCOc3cccnc3)c2)CC1	-11	-15	38*	4	68*	-8
CCC(C(=O)NC1CCCCCC1)c1ccccc1 (stereo unspecified)	11	-22	-11	0	-1	-9
O=C(c1ccc(S(=O)(=O)N2CCCCCC2)cc1)N1CCN(c2ccccc2)CC1	-4	0	28*	0	-7	-3
O=C(CO/N=C1\CCCc2nonc21)Nc1ccccc1Cl	0	16	2	2	27*	-1
Cc1cccc(-n2c(C)cc(/C=C3\C(=N)N4N=C(CC(C)C)SC4=NC3=O)c2C)c1	-6	-8	5	0	3	-8
CCn1c(SCC(=O)N/N=C/c2ccccc2OCC(=O)O)nnc1-c1ccc(C)cc1	26*	2	37*	7	15	7
CCC(C)CN1C(=O)CSCC1(C)C(=O)NC(C)C (stereo unspecified)	0	-1	0	1	10	0
Cn1c(N)c(C(=O)NCc2ccccc2)sc1=S	0	36*	9	2	-2	-2
Cc1ccc(OC(C)C(=O)N(C)c2ccccc2)c([N+](=O)[O-])n1 (stereo unspecified)	2	10	-6	1	-5	1
O=C(CSc1nc(-c2ccccc2)cc(=O)[nH]1)N1CCOCC1	1	7	40*	1	-6	-4
C[C@H]1CN([C@@H](C)CO)C(=O)CCCn2cc(nn2)CO[C@@H]1CN(C)S(C)(=O)=O	3	4	1	1	3	2
Cc1oc(-c2ccccc2Cl)nc1CS(=O)CC(=O)NCc1ccccc1Cl (stereo unspecified)	-3	2	18	2	-4	-3
